Shown are actives, neighbours in structure and some others; about 0.41% of the full set was active somewhere.
CR mimetic SO: caloric restriction mimetics inhibiting age-related superoxide in yeast. S. cerevisiae aged cells, superoxide DHE fluorescence; hits give low values. superoxide response (% of plate mean), % at 10 µM. actives 0.18% (n = 330,000). AID 2690;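 active = superoxide response under a set limit, about three screen SD below normal, cut at about 65% in these data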;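 also: yeast aged for seven days with compound at 30 °C before DHE staining; 100% = average MFI of all compound-treated wells on the plate with controls excluded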
S1P3 antagonist: S1P3 (human) receptor antagonism. Q99500. CHO S1P3 NFAT-BLA reporter, FRET fluorescence, antagonist mode. AID 485. inhibition, % at 4.98 µM. actives 0.27% (n = 170,000);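 active = inhibition above the plate cutoff, the mean inhibition of test wells on that plate plus 3 SD, cut at about 28% in these data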;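 also: cells challenged with S1P at its EC80 of 0.8 µM; blue over green emission ratio from cleaved BLA substrate after 4 h stimulation; 0% = S1P-stimulated wells and 100% = unstimulated DMSO-only wells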
Target sequence (Q99500 whole entry, looked up): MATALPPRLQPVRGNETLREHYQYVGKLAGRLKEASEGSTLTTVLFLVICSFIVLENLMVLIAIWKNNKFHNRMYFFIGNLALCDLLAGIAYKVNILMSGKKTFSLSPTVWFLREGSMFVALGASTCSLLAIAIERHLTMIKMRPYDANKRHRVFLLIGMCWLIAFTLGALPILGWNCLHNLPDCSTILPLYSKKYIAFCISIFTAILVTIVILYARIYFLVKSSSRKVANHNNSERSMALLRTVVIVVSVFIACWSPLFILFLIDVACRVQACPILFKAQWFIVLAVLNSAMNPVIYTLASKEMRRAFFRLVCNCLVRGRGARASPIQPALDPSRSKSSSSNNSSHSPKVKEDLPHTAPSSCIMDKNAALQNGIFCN
T cell HTS: T cell immune modulation candidate | 2C CD8+ T cell-vesicle binding, flow cytometry; hits give low values | response (vesicle binding), % at 7 µM | actives 0.068% (n = 330,000) | AID 2052;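 active = response, share of CD8 T cells binding vesicles, and their 90th percentile fluorescence all below set limits, cut at about 80% in these data, passing the limit was not always enough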;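 also: values below 100% mean blocked vesicle binding to the CD8+ T cells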
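Assay system: 2C TCR transgenic mouse naive CD8+ T cells, MACS-purified | Read-out: CD8+ gate FL2 mean fluorescence as % of same-row positive control | Signal: High-throughput flow cytometry with anti-B7-1 and anti-CD8 staining | Timing: Binding step 1.5 h, 37 °C, antibody labelling 20 min, ice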
Superoxide pick: confirmation of caloric restriction mimetics inhibiting yeast age-related superoxide; AID 434994; shares compounds with CR mimetic SO; superoxide response (% of plate), % at 10 µM; actives 1% (n = 850); S. cerevisiae aging, superoxide DHE fluorescence; hits give low values;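 active = superoxide signal below 65% of the plate average of sample wells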;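 also: cells aged with compound for 7 days at 30 degrees C before staining; 100% equals mean DHE fluorescence of all compound wells on the plate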
DHE counter: counter-screen for compounds affecting DHE oxidation and fluorescence in yeast. S. cerevisiae BY4741, flow cytometry; hits give low values. shares compounds with CR mimetic SO. AID 435000. fluorescence response, % at 10 µM. 850 tested, under 10 active;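 active = fluorescence response below 15%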;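 also: percent of the mean fluorescence averaged over all compound wells on the plate; lower means stronger quenching of DHE signal or ROS scavenging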
Numbers without * were called inactive; i = inactive; . = not tested or not shown.

SMILES | CR mimetic SO | S1P3 antagonist | T cell HTS | Superoxide pick | DHE counter
CCOC(=O)N1CCN(C(=O)c2ccc3c(c2)N(Cc2cc(C)ccc2C)C(=O)c2ccccc2S3=O)CC1 (stereo not given) | 91 | . | 308 | . | .
CN(C)CCCNC(=O)C[C@H]1C[C@H](C(=O)N2CCOCC2)[C@@]2(C)c3[nH]c4ccc(Cl)cc4c3CCN2C1=O | 103 | . | . | . | .
Cc1ccc(C)c(NS(=O)(=O)c2ccccc2C)c1 | 103 | . | 267 | 91 | 93
CC(=O)Nc1cccc(NC(=O)CSc2nnnn2C(C)C)c1 | 103 | -34 | 125 | . | .
Cc1nn(C)c(C(=O)N/N=C/c2ccncc2)c1Cl | 94 | . | 387 | . | .
Cc1cc(S(=O)(=O)N2CCOCC2)ccc1OCC(=O)NCCCn1ccnc1 | 97 | . | 174 | . | .
O=C(Nc1ccncc1)C1CCN(S(=O)(=O)c2ccc(Cl)cc2)CC1 | 97 | . | 319 | . | .
CCn1c(SCC(=O)Nc2ccc(C(=O)OC)cc2)nnc1-c1cccs1 | 89 | -7 | 400 | 105 | 101
O=C1c2ccccc2/C(=C\C#Cc2ccccn2)N1c1ccccc1 | 109 | . | . | . | .
Cc1ccc(C(=O)NCC(C)(C)N2CCOCC2)s1 | 95 | . | 343 | . | .
CC(=O)Nc1ccc(NC(=O)CN2CCN(c3ccccn3)CC2)cc1 | 53* | . | 91 | 101 | 94
Cc1ccc(NC(=O)CN2CCN(c3ccccn3)CC2)c(Cl)c1 | 82 | . | 214 | 114 | 130
Cc1ccc2c(c1)-n1c(nc3ccc(C)cc3c1=O)C(Cc1ccccc1)NC2=O (stereo not given) | 103 | . | 727 | . | .
CCCC[C@@H]1C=C(C(=O)O)[C@H](c2ccc(Cl)c(Cl)c2)N1S(=O)(=O)c1ccc(C)cc1 | 111 | . | 0 | . | .
CCOc1ccc(C(=O)Nc2ccc(C(=O)N3CCOCC3)cc2)c(OCC)c1 | 91 | . | 221 | . | .
CCCCn1c(=O)c(-c2ccccc2)c(O)c2ccccc21 | 104 | -40 | 212 | . | .
COc1ccc(NC(=O)CCn2c(=S)[nH]c3ccccc3c2=O)cc1 | 65* | . | 157 | 115 | 112
CCN(c1cccc(C)c1)S(=O)(=O)c1ccc2c3c(cccc13)C(=O)N2 | 100 | . | 225 | . | .
Cc1cc2nc(-c3ccc(SCC(=O)Nc4ccc(S(=O)(=O)N5CCCC5)cc4)nc3)[nH]c2cc1C | 108 | 6 | 190 | . | .
O=c1c2ccc(Cl)cc2nc(-c2cccc(C(F)(F)F)c2)n1O | 65* | . | 302 | 88 | 89
Cc1ccc(-n2nc3ccc(NC(=O)/C=C/c4ccco4)cc3n2)cc1 | 54* | -11 | 244 | 102 | 95
Cc1cc(C)n(CC(=O)n2nc(C)cc2C)n1 | 86 | . | 366 | . | .
Cc1cc(C)cc(NC(=O)C(c2ccccc2)N2CCN(CC(=O)NC3CC3)CC2)c1 (stereo not given) | 95 | . | 440 | . | .
COc1ccccc1NC(=O)CN1CCN(c2ccccn2)CC1 | 136 | . | 196 | 99 | 117
Cc1ccc(CNC(=O)Cc2ccc(-n3c(=O)[nH]c4ccsc4c3=O)cc2)cc1 | 56* | 5 | 783 | 108 | 100
SMILES | CR mimetic SO | S1P3 antagonist | T cell HTS | Superoxide pick | DHE counter
CCCCn1c(N)c(N(CC(C)C)C(=O)c2ccc(-c3ccc(C(C)=O)cc3)o2)c(=O)[nH]c1=O | 65* | . | 694 | 110 | 103
Cc1[nH]c2ccccc2c1CCC(N)=O | 87 | 4 | 252 | . | .
COCc1cc(C)nc2sc(C(=O)Nc3ccccc3OC)c(N)c12 | 109 | . | 191 | . | .
Cc1ccc(-c2nc(=O)[nH]c3ccc(Br)cc23)cc1 | 112 | . | 220 | . | .
Cc1onc(-c2c(Cl)cccc2Cl)c1C(O)c1ccccc1 (stereo not given) | 106 | . | 191 | . | .
C=CCN=C1S/C(=C/c2ccc([N+](=O)[O-])cc2)C(=O)N1CC=C | 60* | -3 | 110 | 77 | 89
CC(Sc1nccn1C)C(=O)Nc1ccccc1 (stereo not given) | 91 | . | 382 | . | .
COc1ccc(NC(=O)c2nc(SC)ncc2Cl)cc1 | 109 | 10 | 227 | . | .
C=CCn1c(SCC(=O)Nc2cc(NC(C)=O)ccc2OC)nnc1-c1cccnc1 | 105 | -25 | 719 | 94 | 94
Cc1ccc(CNC(=O)CCCCn2c(=O)[nH]c3ccsc3c2=O)cc1 | 90 | -4 | 128 | . | .
CCCCC1(C)NC(=O)N(CC(=O)Nc2cc(S(=O)(=O)N3CCOCC3)ccc2Cl)C1=O (stereo not given) | 92 | . | 274 | . | .
O=C(CN1C(=O)C2CC=C(Cl)CC2C1=O)Nc1ccc(C(=O)O)cc1 (stereo not given) | 109 | . | 294 | . | .
CC(=O)Nc1ccc(S(=O)(=O)Nc2cccc(-c3csc(C)n3)c2)cc1 | 113 | 7 | i | . | .
CCOC(=O)c1[nH]c2ccccc2c1NC(=O)COC | 99 | 17 | 576 | . | .
COc1cccc(NC(=O)CSc2nnc(-c3cc(C)[nH]n3)n2N)c1 | 89 | . | 275 | . | .
COc1ccc(NC(=O)CNCc2ccc(Cl)cc2)cc1S(=O)(=O)N1CCOCC1 | 79 | . | 246 | . | .
CCOC(=O)N1CCN(CC(=O)Nc2sc(CC)cc2C(=O)c2ccc(OC)cc2)CC1 | 58* | -7 | 176 | 106 | 101
COc1ccc(N/N=C(\C#N)C(N)=O)cc1 | 48* | -17 | 424 | 99 | 103
O=C(CSc1n[nH]c(-c2ccncc2)n1)c1cccc([N+](=O)[O-])c1 | 102 | -20 | 270 | . | .
CCn1c(CNc2ccc(C)cc2)nnc1SCC(=O)NCc1ccccc1 | 83 | -15 | 529 | . | .
CCN1CCN(c2ccc(S(=O)(=O)N3CCCCC3)cc2NC(=O)c2ccccc2)CC1 | 107 | . | 353 | . | .
O=C(O)c1nn(CC(=O)N2CCN(c3ncc(C(F)(F)F)cc3Cl)CC2)c(=O)c2ccccc12 | 111 | . | 182 | . | .
Cc1ccc(CN(CC(=O)NCCc2ccccc2)C(=O)CCCC(=O)Nc2cc(C)on2)cc1 | 64* | -20 | 387 | 108 | 91
CCC(C)NC(=O)c1cn(CC)c2ccc(S(=O)(=O)N3CCCCCC3)cc2c1=O (stereo not given) | 77 | . | 289 | . | .
COc1cccc(-n2c(SCC(=O)N3CCOCC3)nc3c([nH]c4ccccc43)c2=O)c1 | 102 | . | 710 | . | .
SMILES | CR mimetic SO | S1P3 antagonist | T cell HTS | Superoxide pick | DHE counter
CCOC(=O)c1cc(C(=O)OCC)c(=O)[nH]c1C | 97 | -2 | 181 | . | .
CCOC(=O)C1(CC2CCCCO2)CCN(S(=O)(=O)c2ccsc2)CC1 (stereo not given) | 84 | -10 | 490 | . | .
Cc1ccc(/C=N/NC(=O)c2nnn(-c3nonc3N)c2CNc2ccccc2)cc1 | 65* | . | 313 | 122 | 107
O=C1CCCC/C1=C\Nc1ccc(S(=O)(=O)Nc2cnc3ccccc3n2)cc1 | 100 | 8 | 194 | . | .
Cc1ccc(CNC(=O)C(=O)NCC2OCCN2S(=O)(=O)c2ccc(Br)cc2)cc1 (stereo not given) | 113 | . | 194 | . | .
Cc1ccc(F)cc1NC(=O)CN1CCN(c2ccccn2)CC1 | 97 | -1 | 482 | 106 | 89
CS(=O)(=O)Nc1ccc(C(=O)N2CCN(c3ccccc3)CC2)cc1 | 88 | . | 516 | 92 | 91
CCCNC(=O)[C@@H]1CCCN1C(=O)C1CCN(S(=O)(=O)c2ccc(C)cc2)CC1 | 64* | . | 264 | 116 | 109
CC(=O)c1ccc(NC(=S)NC(=O)/C=C/c2ccc(F)cc2)cc1 | 49* | . | 205 | 102 | 105
O=C1CCCN1CC(O)CS(=O)(=O)Cc1ccc(Cl)cc1 (stereo not given) | 97 | . | 162 | . | .
